According to ChEMBL document CHEMBL1138555, “N-acylated and N,N'-diacylated imidazolidine-2-thione derivatives and N,N'-diacylated tetrahydropyrimidine-2(1H)-thione analogues: synthesis and antiproliferative activity” (Eur J Med Chem, 2009):

Assays:
MT4 = assay: Antiproliferative activity against human MT4 cells assessed as reduction of growth by MTT assay; format: functional, cell-based
Outline: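 MT-4 lymphoblastoid T cells (ATCC) in RPMI 1640 with 10% FCS, penicillin/streptomycin, checked for mycoplasma. 1 × 10⁴ mock-infected cells per well with serial dilutions from a 100 mM DMSO stock. Incubated 4 days at 37 °C, viable cells counted by MTT. IC50 versus untreated controls by linear regression. Mean of three separate experiments.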

HL-60(TB) = assay: Growth inhibition of human HL-60(TB) cells after 48 hrs by sulforhodamine B assay; format: functional; details: HL-60, 48 h
Outline: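 NCI 60-cell-line screen protocol: cells exposed to compound at five 10-fold dilutions from 10^-4 to 10^-8 M for the last 48 h of a 72 h incubation. Sulforhodamine B protein assay estimated viability/growth. GI50 (50% growth inhibition) derived; where not reached or exceeded, reported as greater or less than the highest or lowest concentration tested.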

K562 = assay: Growth inhibition of human K562 cells after 48 hrs by sulforhodamine B assay; format: functional; details: K562, 48 h
Outline: (§1)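 NCI screen panel. Five 10-fold concentrations from 10^-4 to 10^-8 M. Exposure for the last 48 h of a 72 h incubation. Growth estimated by sulforhodamine B protein assay. GI50 is the concentration giving 50% growth inhibition. Where that level was not reached or was exceeded, the value is given as above or below the highest or lowest concentration tested.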

MOLT-4 = assay: Growth inhibition of human MOLT4 cells after 48 hrs by sulforhodamine B assay; format: functional; details: MOLT-4, 48 h; outline: as §1
[1] = Growth inhibition of human […] cells after 48 hrs by sulforhodamine B assay; format: functional; outline: as §1
SR = assay: Growth inhibition of human SR cells after 48 hrs by sulforhodamine B assay; format: functional
Outline: (§2)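 NCI in vitro panel screen. Compounds tested at five 10-fold dilutions, 10^-4 to 10^-8 M. Cells in 96-well plates were exposed for the last 48 h of a 72 h incubation. Viability/growth was read by sulforhodamine B protein assay. GI50 is the concentration giving 50% growth inhibition. Values beyond the tested range are reported as greater or less than the maximum or minimum concentration.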

A549 = assay: Growth inhibition of human A549 cells after 48 hrs by sulforhodamine B assay; format: functional; details: A549, 48 h; outline: as §1
EKVX = assay: Growth inhibition of human EKVX cells after 48 hrs by sulforhodamine B assay; format: functional; outline: as §1
HOP-62 = assay: Growth inhibition of human HOP62 cells after 48 hrs by sulforhodamine B assay; format: functional; details: HOP-62, 48 h; outline: as §1
HOP-92 = assay: Growth inhibition of human HOP92 cells after 48 hrs by sulforhodamine B assay; format: functional; details: HOP-92, 48 h; outline: as §1
NCI-H23 = assay: Growth inhibition of human NCI-H23 cells after 48 hrs by sulforhodamine B assay; format: functional; details: NCI-H23, 48 h; outline: as §1
NCI-H322M = assay: Growth inhibition of human NCI-H322M cells after 48 hrs by sulforhodamine B assay; format: functional; outline: as §1
NCI-H460 = assay: Growth inhibition of human NCI-H460 cells after 48 hrs by sulforhodamine B assay; format: functional; details: NCI-H460, 48 h; outline: as §1
COLO 205 = assay: Growth inhibition of human COLO205 cells after 48 hrs by sulforhodamine B assay; format: functional; details: COLO 205, 48 h; outline: as §1
HCT-116 = assay: Growth inhibition of human HCT116 cells after 48 hrs by sulforhodamine B assay; format: functional; details: HCT-116, 48 h; outline: as §1
HCT-15 = assay: Growth inhibition of human HCT15 cells after 48 hrs by sulforhodamine B assay; format: functional; details: HCT-15, 48 h; outline: as §1
HT-29 = assay: Growth inhibition of human HT-29 cells after 48 hrs by sulforhodamine B assay; format: functional; details: HT-29, 48 h; outline: as §1
KM12 = assay: Growth inhibition of human KM12 cells after 48 hrs by sulforhodamine B assay; format: functional; details: KM12, 48 h; outline: as §1
SW-620 = assay: Growth inhibition of human SW620 cells after 48 hrs by sulforhodamine B assay; format: functional; details: SW-620, 48 h; outline: as §2
SF-268 = assay: Growth inhibition of human SF268 cells after 48 hrs by sulforhodamine B assay; format: functional; details: SF-268, 48 h; outline: as §1
SF-295 = assay: Growth inhibition of human SF295 cells after 48 hrs by sulforhodamine B assay; format: functional; details: SF-295, 48 h; outline: as §1
SNB-19 = assay: Growth inhibition of human SNB19 cells after 48 hrs by sulforhodamine B assay; format: functional; details: SNB-19, 48 h; outline: as §2
SNB-75 = assay: Growth inhibition of human SNB75 cells after 48 hrs by sulforhodamine B assay; format: functional; details: SNB-75, 48 h; outline: as §2
U-251 = assay: Growth inhibition of human U251 cells after 48 hrs by sulforhodamine B assay; format: functional; details: U-251, 48 h; outline: as §2
LOX IMVI = assay: Growth inhibition of human LOXIMVI cells after 48 hrs by sulforhodamine B assay; format: functional; outline: as §1
Malme-3M = assay: Growth inhibition of human MALME-3M cells after 48 hrs by sulforhodamine B assay; format: functional; outline: as §1
M14 = assay: Growth inhibition of human M14 cells after 48 hrs by sulforhodamine B assay; format: functional; details: M14, 48 h; outline: as §1
SK-MEL-2 = assay: Growth inhibition of human SK-MEL-2 cells after 48 hrs by sulforhodamine B assay; format: functional; details: SK-MEL-2, 48 h; outline: as §1
SK-MEL-28 = assay: Growth inhibition of human SK-MEL-28 cells after 48 hrs by sulforhodamine B assay; format: functional; details: SK-MEL-28, 48 h; outline: as §1
SK-MEL-5 = assay: Growth inhibition of human SK-MEL-5 cells after 48 hrs by sulforhodamine B assay; format: functional; details: SK-MEL-5, 48 h; outline: as §1
UACC-257 = assay: Growth inhibition of human UACC257 cells after 48 hrs by sulforhodamine B assay; format: functional; details: UACC-257, 48 h; outline: as §2
UACC-62 = assay: Growth inhibition of human UACC62 cells after 48 hrs by sulforhodamine B assay; format: functional; details: UACC-62, 48 h; outline: as §2
IGROV-1 = assay: Growth inhibition of human IGROV1 cells after 48 hrs by sulforhodamine B assay; format: functional; details: IGROV-1, 48 h; outline: as §1
OVCAR-3 = assay: Growth inhibition of human OVCAR-3 cells after 48 hrs by sulforhodamine B assay; format: functional; details: OVCAR-3, 48 h; outline: as §1
OVCAR-4 = assay: Growth inhibition of human OVCAR4 cells after 48 hrs by sulforhodamine B assay; format: functional; details: OVCAR-4, 48 h; outline: as §1
OVCAR-8 = assay: Growth inhibition of human OVCAR8 cells after 48 hrs by sulforhodamine B assay; format: functional; details: OVCAR-8, 48 h; outline: as §1
SK-OV-3 = assay: Growth inhibition of human SKOV3 cells after 48 hrs by sulforhodamine B assay; format: functional; details: SK-OV-3, 48 h; outline: as §1
786-0 = assay: Growth inhibition of human 786-0 cells after 48 hrs by sulforhodamine B assay; format: functional; details: 786-0, 48 h; outline: as §1
ACHN = assay: Growth inhibition of human ACHN cells after 48 hrs by sulforhodamine B assay; format: functional; outline: as §1
CAKI-1 = assay: Growth inhibition of human Caki1 cells after 48 hrs by sulforhodamine B assay; format: functional; details: CAKI-1, 48 h; outline: as §1
RXF 393 = assay: Growth inhibition of human RXF393 cells after 48 hrs by sulforhodamine B assay; format: functional; details: RXF 393, 48 h; outline: as §1
SN12C = assay: Growth inhibition of human SN12C cells after 48 hrs by sulforhodamine B assay; format: functional; outline: as §2
TK-10 = assay: Growth inhibition of human TK10 cells after 48 hrs by sulforhodamine B assay; format: functional; details: TK-10, 48 h; outline: as §2
UO-31 = assay: Growth inhibition of human UO31 cells after 48 hrs by sulforhodamine B assay; format: functional; details: UO-31, 48 h; outline: as §2
PC-3 = assay: Growth inhibition of human PC3 cells after 48 hrs by sulforhodamine B assay; format: functional; details: PC-3, 48 h; outline: as §1
NCI/ADR-RES = assay: Growth inhibition of human NCI/ADR-RES cells after 48 hrs by sulforhodamine B assay; format: functional; outline: as §1
MDA-MB-231 = assay: Growth inhibition of human MDA-MB-231 cells after 48 hrs by sulforhodamine B assay; format: functional; details: MDA-MB-231, 48 h; outline: as §1
MDA-MB-435 = assay: Growth inhibition of human MDA-MB-435 cells after 48 hrs by sulforhodamine B assay; format: functional; details: MDA-MB-435, 48 h; outline: as §1
BT-549 = assay: Growth inhibition of human BT549 cells after 48 hrs by sulforhodamine B assay; format: functional; details: BT-549, 48 h; outline: as §1
T47D = assay: Growth inhibition of human T47D cells after 48 hrs by sulforhodamine B assay; format: functional; outline: as §2

Question: What does the source list for CC(=O)C(=CN1CCN(C(=O)c2ccco2)C1=S)C(C)=O?
Answer: IC50 (MT4): 4 µM; GI50 (HL-60(TB)): 5.8 µM; GI50 (K562): 38.4 µM; GI50 (MOLT-4): 8.2 µM; GI50 [1]: 2.7 µM; GI50 (SR): 2.3 µM; GI50 (A549): 11.2 µM; GI50 (EKVX): 11.2 µM; GI50 (HOP-62): 22 µM; GI50 (HOP-92): 11.7 µM; GI50 (NCI-H23): 16.4 µM; GI50 (NCI-H322M): 4.7 µM; GI50 (NCI-H460): 1.5 µM; GI50 (COLO 205): 23.4 µM; GI50 (HCT-116): 4.1 µM; GI50 (HCT-15): 2.2 µM; GI50 (HT-29): 17.1 µM; GI50 (KM12): 2.8 µM; GI50 (SW-620): 14.6 µM; GI50 (SF-268): 2.6 µM; GI50 (SF-295): 21.7 µM; GI50 (SNB-19): 30.1 µM; GI50 (SNB-75): 9 µM; GI50 (U-251): 4.8 µM; GI50 (LOX IMVI): 2.1 µM; GI50 (Malme-3M): 20.7 µM; GI50 (M14): 4 µM; GI50 (SK-MEL-2): 3.3 µM; GI50 (SK-MEL-28): 3.9 µM; GI50 (SK-MEL-5): 16.6 µM; GI50 (UACC-257): 2.5 µM; GI50 (UACC-62): 5.5 µM; GI50 (IGROV-1): 3.6 µM; GI50 (OVCAR-3): 11.4 µM; GI50 (OVCAR-4): 10.6 µM; GI50 (OVCAR-8): 8.2 µM; GI50 (SK-OV-3): 20 µM; GI50 (786-0): 5.3 µM; GI50 (ACHN): 2.9 µM; GI50 (CAKI-1): 5.2 µM; GI50 (RXF 393): 1.8 µM; GI50 (SN12C): 2.6 µM; GI50 (TK-10): 4.2 µM; GI50 (UO-31): 2.9 µM; GI50 (PC-3): 4.8 µM; GI50 (NCI/ADR-RES): 23.2 µM; GI50 (MDA-MB-231): 2.6 µM; GI50 (MDA-MB-435): 12.6 µM; GI50 (BT-549): 14 µM; GI50 (T47D): 3.7 µM
